Among all 1,300 compounds or so, about 65 (5%) were called active.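 The calls were made as follows: active = growth inhibition reaching a set limit at one or more tested doses; inactive = the rest.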 The list is a sample of the results. Results with a measured potency or affinity are listed apart.
assay: growth inhibition of wild-type E. coli, dose response, BW25113 wild type, OD615 (AID 638); settings: at 100 µM (top of the series) unless noted
In short: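 Material – E. coli BW25113 wild type · Medium – Kanamycin-supplemented LB broth · Doses – compound dilution series for dose-response · Incubation – 20 h compound exposure, 37 °C · Technique – optical density (absorbance) at 615 nm · Read-out basis – IC50 from 4-parameter logistic, bounds fixed 0–100% · Control set – chloramphenicol at 30 µM final as inhibition control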

Growth inhibition, inactive:
Cn1c(=O)c2c(nc(N3CCCCCC3)n2Cc2cccc3ccccc23)n(C)c1=O -1.26%
CCOc1ccc(NS(=O)(=O)c2ccc(SC)cc2)cc1 11.9%
c1ccc(-c2nc(CSc3nnc(-c4cccs4)o3)cs2)cc1 -5.14%
c1ccc(N2CCN(c3ncnc4c3oc3ccccc34)CC2)cc1 -9.68%
CCOc1ccc2[nH]c3c(N4CCN(c5ccccn5)CC4)ncnc3c2c1 -8.17%
O=C(Nc1nnc(-c2ccccc2)o1)c1nc2ccccc2s1 -11.8%
COc1cc(-c2nc(Cc3ccccc3Cl)no2)cc(OC)c1OC 8.5%
O=C(CN1CCN(S(=O)(=O)c2ccc(F)cc2)CC1)Nc1ccc(Cl)c(C(F)(F)F)c1 1.58%
Cc1cccc(NC(=O)c2cc(NC(=O)C3CCCCC3C(=O)O)ccc2N2CCCCC2)c1 (stereo not drawn) -4.25%
O=C(Nc1nnc(-c2ccc(Cl)cc2)o1)c1ccccc1Br 5.98% [at 50 µM]
CCCCCCOC(=O)C(C#N)c1nc2ccccc2nc1N1CCN(C)CC1 (stereo not drawn) 12.3%
CCc1nc2ccccc2c(=O)n1NC(=O)c1c(O)c2cccc3c2n(c1=O)CCC3 -13.7%
O=C(C1CC1)N1CCc2cc(S(=O)(=O)NCCC3=CCCCC3)ccc21 9.41%
CCn1c(Cn2nnc(-c3ccccc3)n2)nnc1SCc1ccc(Cl)c(Cl)c1 -0.33%
N#Cc1cn(CCOc2ccccc2F)c2ccccc12 -0.93%
Cc1cc2n(n1)C(c1ccc3c(c1)OCO3)Nc1c(C)cccc1-2 (stereo not drawn) -5.6%
N=c1c2c(-c3ccccc3)c(-c3ccccc3)n(Cc3ccco3)c2ncn1Cc1ccco1 8.39%
CCn1cc(C(=O)O)c(=O)c2cc(OC)ccc21 19.6%
CCCCOC(=O)Nc1ccc(C(=O)OCCC)cc1 6.71%
Cc1cccnc1NC(=O)c1c(O)c2cccc3c2n(c1=O)CCC3 0.91%
O=S(=O)(Nc1nc2ccccc2nc1N1CCN(c2ccccn2)CC1)c1ccc(Cl)cc1 -0.89%
O=C(Nc1ccccc1N1CCCCC1)c1cccs1 1.03%
O=c1c2ccccc2nc(SCc2cn3ccsc3n2)n1-c1ccccc1F -8.01%
O=C(OC1CCCCC1)c1ccc(NC(=O)c2ccco2)cc1 2.7%
CCOC(=O)C1CN(c2cc3c(cc2F)c(=O)c(C(=O)O)cn3CC)OC1C(=O)OCC (stereo not drawn) 3.92%
Cc1onc(-c2c(F)cccc2Cl)c1C(=O)Nc1nc2c(s1)CCCC2 -5.05%
CCn1c(SC)nnc1-c1sc2cc(Cl)ccc2c1Cl 2.34%
COc1ccc(C)cc1NC(=O)CSc1nnc(COc2ccccc2)n1Cc1ccco1 0.64%
Cc1nc2c(C(=O)NCc3ccc4c(c3)OCO4)c[nH]n2c(=O)c1Cc1ccccc1F 0.77%
COC(=O)c1c(NC(=O)CCc2ccc(C)o2)sc(C)c1C 3.59%
O=C(Nc1ccc(N2CCN(C(=O)c3ccco3)CC2)c(Cl)c1)c1c(F)c(F)c(F)c(F)c1F -3.01%
c1csc(-c2noc(COc3ccc4c(c3)CCCC4)n2)c1 14.2%
CC(OC(=O)c1ccccc1NCc1ccco1)C(=O)Nc1ncc(Cl)cc1Cl (stereo not drawn) 11.2%
COc1ccc(C2c3sc(=O)[nH]c3SC3C4CCC(C4)C23)cc1 (stereo not drawn) 0.8%
O=C(c1cccc(COc2ccc(Cl)cc2Cl)c1)N1CCN(c2ccccn2)CC1 -14.7%
Cc1ccc(C)n1-n1cnc2sc(-c3ccccc3)cc2c1=O -14.3%
O=C(Nc1ccc(Cl)cc1)N(Cc1cccs1)Cc1cccs1 -8.41%
O=C1c2ccccc2C(O)(Cc2ccccc2)N1C1CCCCC1 (stereo not drawn) -0.01%
CCC(CC)c1nnc(NC(=O)c2c(-c3ccccc3)noc2C)s1 9.3%
O=C(Nc1ccc(N2CCN(C(=O)c3ccco3)CC2)c(Cl)c1)c1cccs1 -1.45%
Cc1ccc(O)c(C(=O)CC(=O)c2cccc(F)c2)c1 11.9%
CN(c1ccccc1C(=O)Nc1ccc(S(=O)(=O)N2CCCCC2)cc1)S(C)(=O)=O -1.44%
Cn1c(=O)c2c(SCc3cccnc3)nc(CC(C)(C)C)nc2n(C)c1=O 1.92%
CC1=CCC(COC(=O)Nc2ccccc2)CC1 (stereo not drawn) 10.3%
CC1=C(C(=O)OCC(C)C)C(c2cc3c(cc2Br)OCO3)NC(=O)N1C (stereo not drawn) 12.5%
CCCOC(=O)c1ccc(Oc2cn[nH]c2-c2ccc(OCC)cc2O)cc1 8.01%
CCOC(=O)Cc1c(C)nc2c(-c3cccc(Br)c3)c[nH]n2c1=O 7.94%
Cc1cc(Nc2ccccc2)nc(-c2ccccc2O)n1 -4.57%
Cc1cc(-c2ccco2)c(C#N)c2nc3ccccc3n12 -4.65%
N=c1n(CCN2CCOCC2)c2ccccc2n1CC(=O)c1ccc(Cl)c(Cl)c1 -3.82%
CCc1nc(N2CCCCC2)c2oc3ccccc3c2n1 -1.03%
CCOC(=O)c1c(-c2cccs2)csc1NC(=O)CN1CC(C)OC(C)C1 (stereo not drawn) -7.6%
O=C(Nc1ccc(S(=O)(=O)N2CCCc3ccccc32)cc1)C1CCCO1 (stereo not drawn) -2.99%
CC(C)OCCCNc1ncnc2c1[nH]c1ccc(F)cc12 9.62%
C=CCn1c(SCC(O)Cn2c3ccccc3c3ccccc32)nnc1-c1ccco1 (stereo not drawn) -9.43%
COc1ccc(-c2noc(Cc3ccc(Cl)cc3)n2)cc1OC 7.9%
COc1ccccc1N1CCN(Cc2nc(N)nc(Nc3ccc(C)c(Cl)c3)n2)CC1 8.69%

Growth inhibition, active:
N#Cc1nc(Cc2cccc3ccccc23)oc1NCc1ccc(F)cc1 20%

— PubChem BioAssay AID638 (SRMLSC, 2007)
